Measurements from ChEMBL document CHEMBL5705892, “MK-2206, an allosteric Akt inhibitor, enhances antitumor efficacy by standard chemotherapeutic agents or molecular targeted drugs in vitro and in vivo” (Mol Cancer Ther, 2010).
The source made the active and inactive calls. No cut-off for these calls is given here.

What was measured:
[1] = target: RAC-alpha serine/threonine-protein kinase (Homo sapiens) (UniProt P31749); assay: Induction of AKT phosphorylation at S473 residue in human NCI-H1703 cells at 0.7 nmol/L measured after 8 hrs by MSD assay; type: cell-based; conditions: filed as activator
Sequence of RAC-alpha serine/threonine-protein kinase (Homo sapiens) (P31749 whole entry): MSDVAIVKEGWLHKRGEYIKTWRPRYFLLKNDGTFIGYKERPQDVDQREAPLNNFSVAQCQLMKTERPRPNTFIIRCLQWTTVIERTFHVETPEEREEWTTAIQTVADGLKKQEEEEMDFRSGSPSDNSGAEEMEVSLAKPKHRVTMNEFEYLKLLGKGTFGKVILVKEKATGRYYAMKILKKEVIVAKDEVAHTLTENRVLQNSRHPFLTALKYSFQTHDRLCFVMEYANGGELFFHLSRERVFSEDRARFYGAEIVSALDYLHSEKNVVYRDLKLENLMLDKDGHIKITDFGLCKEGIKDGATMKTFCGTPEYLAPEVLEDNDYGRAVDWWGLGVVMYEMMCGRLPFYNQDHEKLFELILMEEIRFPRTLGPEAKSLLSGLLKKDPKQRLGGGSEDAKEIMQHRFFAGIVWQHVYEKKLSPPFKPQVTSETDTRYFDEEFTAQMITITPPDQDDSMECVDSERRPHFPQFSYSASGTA
Outline: (§1)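 Lung cancer cells were seeded at 5 × 10⁴ per well, and carboplatin or gemcitabine was added 24 h after plating. Phospho-Akt induction was then measured.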

[2] = target: RAC-alpha serine/threonine-protein kinase (Homo sapiens) (UniProt P31749); assay: Induction of AKT phosphorylation at S473 residue in human NCI-H661 cells at 10 nmol/L measured after 8 hrs by MSD assay; type: cell-based; conditions: filed as activator; outline: as §1
[3] = target: RAC-alpha serine/threonine-protein kinase (Homo sapiens) (UniProt P31749); assay: Induction of AKT phosphorylation at S473 residue in human UMC-11 cells at 10 umol/L measured after 4 to 24 hrs by MSD assay; type: cell-based; conditions: dose 10.0 µmol/L, time 4-24 hrs
[4] = target: RAC-alpha serine/threonine-protein kinase (Homo sapiens) (UniProt P31749); assay: Induction of AKT phosphorylation at S473 residue in human NCI-H460 cells at 5 nmol/L measured after 8 hrs by MSD assay; type: cell-based; conditions: filed as activator; outline: as §1
[5] = target: RAC-alpha serine/threonine-protein kinase (Homo sapiens) (UniProt P31749); assay: Induction of AKT phosphorylation at S473 residue in human NCI-H441cells at 5 nmol/L measured after 4 to 24 hrs by MSD assay; type: cell-based; conditions: NCI-H441, time 4-24 hrs; outline: as §1
[6] = target: RAC-alpha serine/threonine-protein kinase (Homo sapiens) (UniProt P31749); assay: Induction of AKT phosphorylation at S473 residue in human NCI-H1993 cells at 28 nmol/L measured after 8 hrs by MSD assay; type: cell-based; conditions: filed as activator; outline: as §1
[7] = Toxicity in human NCI-H460 cells xenografted CD1 nude mouse assessed as body weight loss at 100 mg/kg, iv administered once a week for 2 weeks measured on day 14 to 16; type: organism-based; conditions: in vivo, 336 h, time 14-16 day
Outline: (§2)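 Mice with s.c. NCI-H460 xenografts (50% Matrigel/50% PBS, left flank), randomized at mean 0.2 cm³, n=5/group, treatment started 8 d after implant. Gemcitabine 100 mg/kg i.v. in saline on days 0 and 7; vehicle-only controls. Body weight and physical signs monitored throughout.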

[8] = Toxicity in human NCI-H460 cells xenografted CD1 nude mouse assessed as body weight loss at 100 mg/kg, iv administered once a week for 2 weeks measured during compound dosing relative to control; type: organism-based; conditions: in vivo, 336 h; outline: as §2
NCI-H23 = assay: Antiproliferative activity against human NCI-H23 cells assessed as reduction in cell proliferation measured after 72 hrs by celltiter-glo assay; type: functional, cell-based; conditions: NCI-H23, 72 h
Outline: (§3)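 Cells in RPMI 1640 with 10% heat-inactivated FBS at 37°C and 5% CO₂ were seeded at 2 to 3 × 10³ per well. […] Growth was read as cellular ATP by CellTiter-Glo.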

NCI-H1299 = assay: Antiproliferative activity against human NCI-H1299 cells assessed as reduction in cell proliferation measured after 72 hrs by celltiter-glo assay; type: functional, cell-based; conditions: NCI-H1299, 72 h; outline: as §3
NCI-H292 [9] = assay: Induction of apoptosis in human NCI-H292 cells assessed as increase in caspase-3/7 activity up to 20 umol/L measured after 48 hrs by caspase-glo 3/7 assay; type: functional, cell-based; conditions: dose <= 20.0 µmol/L
Outline: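 Caspase-3/7 activity was measured by Caspase-Glo 3/7 and expressed as fold over DMSO vehicle control. The experiment was done twice.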

[10] = Toxicity in human NCI-H292 cells xenografted CD-1 mouse assessed as death at 50 mg/kg, po administered once daily for 5 days per week for 2 weeks and measured during compound dosing; type: organism-based; conditions: in vivo, 336 h
Outline: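 NCI-H292 cells in 50% Matrigel/PBS injected s.c. into flank of female CD1-nude mice; dosing began after 2 wk at mean tumour 0.2 cm³, n = 5/group. […] Body weight and signs monitored; treatment ended day 16.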

Mus musculus [11] = assay: In vivo inhibition of EGFR in human NCI-H292 cells xenografted mouse assessed as reduction in AKT phosphorylation at S473 residue at 50 mg/kg, po administered as single dose measured after 14 hrs by Western blot analysis; type: functional, organism-based
Calu-6 = assay: Antiproliferative activity against human Calu-6 cells assessed as reduction in cell proliferation measured after 72 hrs by celltiter-glo assay; type: functional, cell-based; conditions: Calu-6, 72 h; outline: as §3
NCI-H292 [12] = assay: Antiproliferative activity against human NCI-H292 cells assessed as reduction in cell proliferation measured after 72 hrs by celltiter-glo assay; type: functional, cell-based; conditions: NCI-H292, 72 h; outline: as §3
NCI-H292 [13] = assay: Antitumor activity against human NCI-H292 cells xenografted in CD-1 mouse assessed as tumor growth suppression at 50 mg/kg, po administered once daily for 5 days per week for 2 weeks and measured twice a week during compound dosing by caliper method; type: functional, organism-based
Outline: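 Female CD1-nude mice carried s.c. NCI-H292 cells in Matrigel/PBS and were randomized at 0.2 cm³, n = 5. […] MK-2206 (30% Captisol) was given 2 h later at 120 mg/kg po on days 0, 2, 4, 7, 9, 11, or at 360 mg/kg on days 0 and 7. Control received vehicle. Caliper volume twice weekly.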

HCC827 = assay: Antiproliferative activity against human HCC827 cells assessed as reduction in cell proliferation measured after 72 hrs by celltiter-glo assay; type: functional, cell-based; conditions: HCC827, 72 h; outline: as §3
Mus musculus [14] = assay: In vivo inhibition of EGFR in human NCI-H292 cells xenografted mouse assessed as reduction in ERK phosphorylation at T202/Y204 residues at 50 mg/kg, po administered as single dose measured after 14 hrs by Western blot analysis; type: functional, organism-based
A-431 = assay: Antiproliferative activity against human A-431 cells assessed as reduction in cell proliferation measured after 72 hrs by celltiter-glo assay; type: functional, cell-based; conditions: A-431, 72 h; outline: as §3
NCI-H358 = assay: Antiproliferative activity against human NCI-H358 cells assessed as reduction in cell proliferation measured after 72 hrs by celltiter-glo assay; type: functional, cell-based; conditions: NCI-H358, 72 h; outline: as §3
PC-3 = assay: Antitumor activity against human PC-3 cells xenografted in CD1 nude mouse assessed as reduction in tumor volume at 5 mg/kg, iv by caliper method; type: functional, organism-based
Outline: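 Male CD1-nude mice received s.c. PC-3 cells and were treated from day 25 after implant, at 0.2 cm³, n = 5. Docetaxel (0.73% ethanol in saline) was given at 5 mg/kg i.v. on day 0. MK-2206 (30% Captisol) was given at 120 mg/kg po on days 1, 3, 5, 8, 10, 12. Caliper volume twice weekly.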

[15] = Toxicity in human PC-3 cells xenografted CD1 nude mouse assessed as body weight loss at 5 mg/kg, iv relative to control; type: organism-based; conditions: in vivo
Outline: (§4)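 Male CD1-nude mice with s.c. PC-3 tumours (50% Matrigel/50% PBS, left flank), randomized at mean 0.2 cm³, n=5/group, treated from 25 d post-implant. Body weight monitored versus vehicle-only controls.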

[16] = Toxicity in human PC-3 cells xenografted CD1 nude mouse assessed as body weight loss at 5 mg/kg, iv measured on day 15 relative to control; type: organism-based; conditions: in vivo, 360 h, time 15 day; outline: as §4
HCC1954 = assay: Antiproliferative activity against human HCC1954 cells assessed as reduction in cell proliferation measured after 72 hrs by celltiter-glo assay; type: functional, cell-based; conditions: HCC1954, 72 h; outline: as §3
SK-OV-3 [17] = assay: Antiproliferative activity against human SK-OV-3 cells assessed as reduction in cell proliferation measured after 72 hrs by celltiter-glo assay; type: functional, cell-based; conditions: SK-OV-3, 72 h; outline: as §3
HCC70 [18] = assay: Antiproliferative activity against human HCC70 cells assessed as reduction in cell proliferation measured after 72 hrs by celltiter-glo assay; type: functional, cell-based; conditions: HCC70, 72 h; outline: as §3
HCC70 [19] = assay: Induction of apoptosis in human HCC70 cells assessed as increase in caspase-3/7 activity at 10 umol/L measured after 48 hrs by caspase-glo 3/7 assay relative to control; type: functional; conditions: dose 10 µmol/L
Outline: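 HCC70 breast cells were treated for 48 h with MK-2206 (0, 0.03, 0.3, 3 µmol/L), with or without lapatinib (0, 1, 3, 5, 10 µmol/L). Caspase-3/7 activity was read by Caspase-Glo 3/7 luminescence and expressed as fold induction over DMSO-treated control. The experiment was run twice.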

SK-BR-3 = assay: Antiproliferative activity against human SK-BR-3 cells assessed as reduction in cell proliferation measured after 72 hrs by celltiter-glo assay; type: functional, cell-based; conditions: SK-BR-3, 72 h; outline: as §3
MDA-MB-468 = assay: Antiproliferative activity against human MDA-MB-468 cells assessed as reduction in cell proliferation measured after 72 hrs by celltiter-glo assay; type: functional, cell-based; conditions: MDA-MB-468, 72 h; outline: as §3
[20] = target: RAC-alpha serine/threonine-protein kinase (Homo sapiens) (UniProt P31749); assay: Inhibition of AKT phosphorylation at S473 residue in human HCC70 cells at 10 umol/L measured up to 24 hrs by Western blot analysis; type: cell-based; conditions: dose 10.0 µmol/L
Outline: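 HCC70 cells at ~70% confluence were exposed to 10 µmol/L lapatinib, 1 µmol/L MK-2206, or both, for 0, 3, 6, 12 or 24 h. Lysates were prepared in Triton X-100/Tris buffer (pH 7.5) with protease and phosphatase inhibitors. Immunoblots after SDS-PAGE and nitrocellulose transfer were probed for pAkt and pS6.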

SK-OV-3 [21] = assay: Antitumor activity against human SK-OV-3 cells xenografted in CB17/icr SCID mouse assessed as tumor growth inhibition at 100 mg/kg, po administered 5 days per week for 2 weeks and measured twice a week during compound dosing by caliper method; type: functional, organism-based
Outline: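 SK-OV-3 cells were implanted s.c. into female C.B-17/ICR-scid mice, which were randomized at 0.13 cm³, n = 5. Lapatinib (water) was given at 100 mg/kg po on days 0–4 and 7–11. MK-2206 (30% Captisol) was given at 60 or 120 mg/kg po on days 0, 2, 4, 7, 9, 11. Tumor volume by calipers twice weekly.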

NCI-N87 = assay: Antiproliferative activity against human NCI-N87 cells assessed as reduction in cell proliferation measured after 72 hrs by celltiter-glo assay; type: functional, cell-based; conditions: NCI-N87, 72 h; outline: as §3

Nc1ccn([C@@H]2O[C@H](CO)[C@@H](O)C2(F)F)c(=O)n1 [GEMCITABINE]
Activity [1]: Active | Activity [2]: Active | Activity [3]: inactive | Activity [4]: Active | Activity [5]: inactive | Activity [6]: Active | Activity [7]: Non-Toxic | Activity [8]: 7%

C#Cc1cccc(Nc2ncnc3cc(OCCOC)c(OCCOC)cc23)c1 [ERLOTINIB]
IC50 (NCI-H23): 10.6 µM | IC50 (NCI-H1299): 21.1 µM | Activity (NCI-H292 [9]): inactive | Activity [10]: Non-Toxic | inhibition (Mus musculus [11]): inactive | IC50 (Calu-6): 35.6 µM | IC50 (NCI-H292 [12]): 500 nM | Activity (NCI-H292 [13]): Active | IC50 (HCC827): 20 nM | inhibition (Mus musculus [14]): Active | IC50 (A-431): 1900 nM | IC50 (NCI-H358): 4.4 µM

CC(=O)O[C@@]12CO[C@@H]1C[C@H](O)[C@@]1(C)C(=O)[C@H](O)C3=C(C)[C@@H](OC(=O)[C@H](O)[C@@H](NC(=O)OC(C)(C)C)c4ccccc4)C[C@@](O)([C@@H](OC(=O)c4ccccc4)[C@H]21)C3(C)C [DOCETAXEL ANHYDROUS]
Activity (PC-3): Active | Activity [15]: 4% | Activity [16]: Non-Toxic

CS(=O)(=O)CCNCc1ccc(-c2ccc3ncnc(Nc4ccc(OCc5cccc(F)c5)c(Cl)c4)c3c2)o1 [LAPATINIB]
IC50 (HCC1954): 5.5 µM | IC50 (SK-OV-3 [17]): > 10 µM | IC50 (HCC70 [18]): 3.2 µM | fold change (FC) (HCC70 [19]): ~2 | IC50 (SK-BR-3): 30 nM | IC50 (MDA-MB-468): 4.5 µM | inhibition [20]: inactive | TGI (SK-OV-3 [21]): Active | IC50 (NCI-N87): 40 nM
